Assays:
[1] = molecular target: T1, Sterol O-acyltransferase 2 (Homo sapiens, UniProt O75908); experiment: Inhibition of human ACAT2
T1 sequence (O75908 whole entry): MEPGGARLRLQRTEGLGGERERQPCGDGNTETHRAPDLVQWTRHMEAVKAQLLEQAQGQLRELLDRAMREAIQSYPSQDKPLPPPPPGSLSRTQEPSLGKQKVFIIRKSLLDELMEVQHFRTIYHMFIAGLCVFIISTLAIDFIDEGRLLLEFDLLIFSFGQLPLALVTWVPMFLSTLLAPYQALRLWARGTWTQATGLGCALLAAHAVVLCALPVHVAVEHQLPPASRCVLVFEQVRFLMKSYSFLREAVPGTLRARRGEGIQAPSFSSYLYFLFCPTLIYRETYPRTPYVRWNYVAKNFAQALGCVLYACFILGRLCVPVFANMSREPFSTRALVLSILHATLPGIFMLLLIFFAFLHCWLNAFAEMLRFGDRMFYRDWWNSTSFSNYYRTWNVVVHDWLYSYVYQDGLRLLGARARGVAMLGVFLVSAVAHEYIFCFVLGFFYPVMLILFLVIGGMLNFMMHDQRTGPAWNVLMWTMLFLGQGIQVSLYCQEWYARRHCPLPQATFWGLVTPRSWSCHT
Method in brief: (§1)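 IC50 values are the average of at least two independent determinations.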

[2] = molecular target: T2, Diacylglycerol O-acyltransferase 1 (Mus musculus, UniProt Q9Z2A7); experiment: Inhibition of mouse DGAT1; method in brief: as §1
T2 sequence (Q9Z2A7 whole entry): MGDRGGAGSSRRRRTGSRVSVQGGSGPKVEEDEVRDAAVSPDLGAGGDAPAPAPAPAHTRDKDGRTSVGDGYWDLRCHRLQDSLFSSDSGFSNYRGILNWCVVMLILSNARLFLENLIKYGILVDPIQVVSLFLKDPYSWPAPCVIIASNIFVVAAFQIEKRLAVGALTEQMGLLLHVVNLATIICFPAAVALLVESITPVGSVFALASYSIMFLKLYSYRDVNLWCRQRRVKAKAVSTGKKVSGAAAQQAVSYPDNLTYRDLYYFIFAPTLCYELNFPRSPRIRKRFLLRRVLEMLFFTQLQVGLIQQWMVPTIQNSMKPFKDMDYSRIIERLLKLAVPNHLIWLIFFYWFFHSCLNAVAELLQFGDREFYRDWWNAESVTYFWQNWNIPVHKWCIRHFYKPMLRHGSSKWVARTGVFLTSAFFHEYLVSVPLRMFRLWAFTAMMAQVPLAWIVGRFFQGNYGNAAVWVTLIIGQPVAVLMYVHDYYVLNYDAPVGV

Mus musculus [3] = experiment: Reduction of postprandial plasma triglyceride level in C57BL/6J mouse at 3 mg/kg, po administered 15 mins prior to corn oil bolus challenge measured after 2 hrs relative to vehicle-treated control; type: functional; set-up: scale not given: the % may be the effect or the level left
Method in brief: (§2)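 Vehicle is 20% hydroxypropyl-β-cyclodextrin; compound or vehicle is given 15 min before time 0. Mice receive a 0.25 mL corn oil bolus at time 0. Terminal blood is taken by heart puncture at 120 min. Plasma TG is measured by an enzymatic colorimetric kit with absorbance read at 600 nm. Values are the mean ± SEM from eight studies, as % reduction versus vehicle.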

Mus musculus [4] = experiment: Reduction of postprandial plasma triglyceride level in C57BL/6J mouse at 1 mg/kg, po administered 15 mins prior to corn oil bolus challenge measured after 2 hrs relative to vehicle-treated control; type: functional; set-up: scale not given: the % may be the effect or the level left; method in brief: as §2
Mus musculus [5] = experiment: Reduction of plasma triglyceride level in C57BL/6J mouse at 3 mg/kg, po administered 15 mins prior to corn oil bolus challenge measured after 12 hrs relative to vehicle-treated control; type: functional; set-up: scale not given: the % may be the effect or the level left
[6] = AUC in rat at 10 mg/kg, po; type: ADME, organism-based; set-up: dose 10 mg/kg, route oral; details: plasma
[7] = molecular target: T3, PXR (nuclear receptor subfamily 1 group I member 2) (Homo sapiens, UniProt O75469); experiment: Activation of PXR (unknown origin) at 10 uM; type: ADME; details: read-out: FC
T3 sequence (O75469 whole entry): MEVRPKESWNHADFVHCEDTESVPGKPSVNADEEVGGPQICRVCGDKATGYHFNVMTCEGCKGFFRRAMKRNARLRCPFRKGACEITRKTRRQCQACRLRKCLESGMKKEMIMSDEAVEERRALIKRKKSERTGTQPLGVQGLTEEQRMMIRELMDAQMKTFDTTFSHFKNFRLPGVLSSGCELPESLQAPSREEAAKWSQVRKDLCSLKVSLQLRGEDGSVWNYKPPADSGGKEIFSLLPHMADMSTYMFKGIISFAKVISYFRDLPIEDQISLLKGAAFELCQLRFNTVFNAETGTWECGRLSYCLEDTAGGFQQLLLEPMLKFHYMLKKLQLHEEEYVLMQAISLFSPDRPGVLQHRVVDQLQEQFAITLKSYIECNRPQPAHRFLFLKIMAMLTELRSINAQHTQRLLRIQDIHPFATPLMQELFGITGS

Cytochrome P450 1A1 = molecular target: T4, Cytochrome P450 1A1 (Homo sapiens, UniProt P04798); experiment: Induction of CYP1A1 (unknown origin); type: ADME
T4 sequence (P04798 whole entry): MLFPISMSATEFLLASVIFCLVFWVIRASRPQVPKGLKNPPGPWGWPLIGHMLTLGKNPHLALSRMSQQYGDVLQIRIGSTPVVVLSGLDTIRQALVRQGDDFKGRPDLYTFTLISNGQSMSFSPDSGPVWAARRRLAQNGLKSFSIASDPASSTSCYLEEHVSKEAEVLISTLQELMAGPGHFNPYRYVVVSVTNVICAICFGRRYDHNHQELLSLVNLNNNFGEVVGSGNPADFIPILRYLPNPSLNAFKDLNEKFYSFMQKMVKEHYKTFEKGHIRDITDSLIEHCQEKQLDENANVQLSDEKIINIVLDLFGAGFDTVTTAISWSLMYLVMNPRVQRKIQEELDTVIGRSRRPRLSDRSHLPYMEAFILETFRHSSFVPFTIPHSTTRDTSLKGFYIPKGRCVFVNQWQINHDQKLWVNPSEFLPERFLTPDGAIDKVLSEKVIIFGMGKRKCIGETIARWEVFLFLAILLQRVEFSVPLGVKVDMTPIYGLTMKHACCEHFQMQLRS

What does the source list for Cc1cc(C(=O)Nc2ccccc2)c2ccc(-c3ccc([C@H]4CC[C@H](CC(=O)O)CC4)cc3)cc2n1?
IC50 [1]: 1100 nM; IC50 [2]: 10 nM; Activity (Mus musculus [3]): -100%; Activity (Mus musculus [4]): -94%; Activity (Mus musculus [5]): -79%; AUC [6]: 79 µM·h; fold induction at 10 µM [7]: 1.4; Activity (Cytochrome P450 1A1): Active

Source: ChEMBL document CHEMBL3232904, “Discovery of novel quinoline carboxylic acid series as DGAT1 inhibitors” (Bioorg Med Chem Lett, 2014)
